Experiment [1] has as its system Saccharomyces cerevisiae. The experiment in a line: Growth inhibition of Saccharomyces cerevisiae FM588 expressing wild type rad52 gene at 1 to 100 uM after 24 hrs by spectrophotometry. Type of experiment: functional, organism-based.
The subject of experiment [2] is Saccharomyces cerevisiae. As to the kind of experiment: Cell cycle arrest in Saccharomyces cerevisiae W3749-14C harboring RAD52-YFP assessed as accumulation at G2 Phase at 100 uM after 3 hrs. The format is functional, organism-based. The essentials: (§1)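 RAD52-YFP yeast (W3749-14C) growing asynchronously treated 3 h at 25 °C with 100 µM compound in 1% DMSO; DMSO and phleomycin 25 µg/mL as controls. Cells micrographed. Mononucleated budded cells with bud over two-thirds mother size scored as G2-arrested. Foci per cell = total YFP foci / total cells.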

The subject of a further experiment is SK-BR-3. As to the kind of experiment: Antiproliferative activity against human SKBR3 cells after 48 hrs by MTT assay. Type of experiment: functional, cell-based. The conditions noted are these: SK-BR-3, 48 h. The method in brief: (§2)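 Cells seeded at 10,000 per well; compound or vehicle (0.1% DMSO final) added 24 h after plating and left 48 h. MTT added at 0.5 mg/mL final for 3 h at 37 °C, formazan dissolved in SDS–HCl (20% SDS, 0.02 M HCl), absorbance at 570 nm. IC50 by non-linear regression; mean SD, n = 3.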
In general terms: Tetrazolium assays rely on reduction of a dye to a coloured formazan, in cell work by metabolically active cells.

A further experiment concerns HEL. The experiment in a line: Antiproliferative activity against human HEL cells after 48 hrs by MTT assay. The format is functional, cell-based. The essentials:
as §2

For experiment [3], the target named is DNA topoisomerase 2-alpha (Homo sapiens) (UniProt P11388). As to the kind of experiment: Inhibition of human DNA topoisomerase 2alpha-mediated relaxation of supercoiled pRYG plasmid DNA assessed as formation of linearized DNA at 100 uM after 30 mins by agarose gel electrophoresis relative to vehicle-treated control in presence of ethidium bromide. The essentials: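 Cleavage-complex assay set up as the Topo IIα relaxation reaction, but with 10 units of hTopoIIα added 1–3 min before 100 µM compound in 1% DMSO. Etoposide as positive control. Electrophoresis in TAE containing 0.5 µg/mL ethidium bromide to resolve the linearized intermediate.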

The subject of experiment [4] is Saccharomyces cerevisiae. As to the kind of experiment: Induction of DNA repair in Saccharomyces cerevisiae W3749-14C harboring Rad52-YFP assessed as increase in Rad52 foci formation at 100 uM after 3 hrs. The format is functional, organism-based. The essentials:
as §1

Experiment [5] has as its target DNA topoisomerase 2-alpha (Homo sapiens) (UniProt P11388). The experiment in a line: Inhibition of human DNA topoisomerase 2alpha-mediated DNA cleavage assessed as decrease in relaxation of supercoiled pRYG plasmid at 30 uM after 30 mins by agarose gel electrophoresis. The method in brief:
(§3)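 Human Topo IIα, 1–2 units, with 250 ng supercoiled pRYG and 1 mM ATP in 5 mM Tris-HCl pH 7.5, 12.5 mM NaCl, 1 mM MgCl2, 0.5 mM DTT, 10 µg/mL albumin. Compound added in DMSO, 1% final. Incubated 37 °C for 30 min, stopped with SDS/EDTA, proteinase K digestion. 1% agarose in TBE without ethidium bromide, stained afterwards. Inhibition scored at 100, 60 and 30 µM.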

For experiment [6] the target is unchanged. As to the kind of experiment: Inhibition of human DNA topoisomerase 2alpha-mediated DNA cleavage assessed as decrease in relaxation of supercoiled pRYG plasmid at 100 uM after 30 mins by agarose gel electrophoresis. The essentials: as §3
The test system of experiment [7] is Saccharomyces cerevisiae. As to the kind of experiment: Growth inhibition of isogenic rad52-deficient Saccharomyces cerevisiae FM588 at 1 to 100 uM after 24 hrs by spectrophotometry. Type of experiment: functional, organism-based.
For experiment [8], the target named is T1, DNA topoisomerase 1 (Homo sapiens) (UniProt P11387).
T1 sequence (whole entry): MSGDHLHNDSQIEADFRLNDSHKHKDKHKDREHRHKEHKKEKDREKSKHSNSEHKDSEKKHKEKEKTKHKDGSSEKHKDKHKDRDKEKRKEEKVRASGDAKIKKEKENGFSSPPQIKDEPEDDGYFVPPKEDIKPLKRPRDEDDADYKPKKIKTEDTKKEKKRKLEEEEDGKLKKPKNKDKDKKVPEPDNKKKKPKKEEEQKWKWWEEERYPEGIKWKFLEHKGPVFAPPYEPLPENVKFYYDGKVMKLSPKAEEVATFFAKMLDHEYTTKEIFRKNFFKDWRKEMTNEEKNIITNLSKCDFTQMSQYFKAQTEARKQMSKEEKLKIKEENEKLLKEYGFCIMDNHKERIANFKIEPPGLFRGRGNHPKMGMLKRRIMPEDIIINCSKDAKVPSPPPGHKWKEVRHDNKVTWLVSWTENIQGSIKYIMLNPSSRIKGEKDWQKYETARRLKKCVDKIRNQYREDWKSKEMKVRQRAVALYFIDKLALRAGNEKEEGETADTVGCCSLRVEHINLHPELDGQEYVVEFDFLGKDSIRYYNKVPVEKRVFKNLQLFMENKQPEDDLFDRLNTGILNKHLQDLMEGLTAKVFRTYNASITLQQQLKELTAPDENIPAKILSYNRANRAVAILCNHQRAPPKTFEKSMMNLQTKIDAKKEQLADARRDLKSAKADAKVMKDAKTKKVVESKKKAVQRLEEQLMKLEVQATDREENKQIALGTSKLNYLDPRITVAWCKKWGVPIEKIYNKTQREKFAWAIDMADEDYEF
As to the kind of experiment: Inhibition of DNA topoisomerase 1 (unknown origin)-mediated relaxation of supercoiled pBSKS plasmid DNA assessed as formation of nicked form of DNA at 1 00 uM after 30 mins by agarose gel electrophoresis in presence of ethidium bromide.

A further experiment deals with MCF7. As to the kind of experiment: Antiproliferative activity against human MCF7 cells after 48 hrs by MTT assay. Type of experiment: functional, cell-based. The conditions noted are these: MCF7, 48 h. The method in brief:
as §2

The target in experiment [9] is DNA topoisomerase 2-alpha (Homo sapiens) (UniProt P11388). The experiment in a line: Inhibition of human DNA topoisomerase 2alpha-mediated DNA cleavage assessed as decrease in relaxation of supercoiled pRYG plasmid at 60 uM after 30 mins by agarose gel electrophoresis. The essentials: as §3
The target in experiment [10] is T2, Type II restriction enzyme XhoI (Xanthomonas vasicola) (UniProt Q9KVZ7).
T2 sequence (whole entry): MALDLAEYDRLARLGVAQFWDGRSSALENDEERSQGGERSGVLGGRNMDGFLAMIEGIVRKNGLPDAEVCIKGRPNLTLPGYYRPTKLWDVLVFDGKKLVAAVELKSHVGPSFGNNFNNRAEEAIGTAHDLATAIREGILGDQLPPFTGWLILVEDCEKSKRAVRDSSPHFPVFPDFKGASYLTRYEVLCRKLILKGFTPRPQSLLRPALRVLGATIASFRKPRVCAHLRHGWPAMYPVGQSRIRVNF
As to the kind of experiment: Inhibition of Xanthomonas vasicola Xho1 assessed as inhibition of endonucleolytic cleavage of pBSKS plasmid DNA at 100 uM by agarose gel electrophoresis. The method in brief:
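XhoI digestion of pBSKS plasmid, which carries a single XhoI site, run like the Topo I reaction with compounds at 100 µM in 1% DMSO. Actinomycin D as intercalator control. Agarose gel separates supercoiled, nicked intermediate and linear product.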

Experiment [11] addresses T1, DNA topoisomerase 1 (Homo sapiens). As to the kind of experiment: Inhibition of DNA topoisomerase 1 (unknown origin)-mediated DNA cleavage assessed as decrease in relaxation of supercoiled pBSKS plasmid at 1 00 uM after 30 mins by agarose gel electrophoresis.

SMILES strings stand for the structures. Calls of active or inactive are those of the source. No cut-off for these calls is given here.

Broadly, the IC50 is the concentration at which inhibition is half-maximal. High values mean weaker potency in that assay, low ones greater potency in that assay.

DNA topoisomerase 2-alpha (Homo sapiens), sequence (P11388 whole entry): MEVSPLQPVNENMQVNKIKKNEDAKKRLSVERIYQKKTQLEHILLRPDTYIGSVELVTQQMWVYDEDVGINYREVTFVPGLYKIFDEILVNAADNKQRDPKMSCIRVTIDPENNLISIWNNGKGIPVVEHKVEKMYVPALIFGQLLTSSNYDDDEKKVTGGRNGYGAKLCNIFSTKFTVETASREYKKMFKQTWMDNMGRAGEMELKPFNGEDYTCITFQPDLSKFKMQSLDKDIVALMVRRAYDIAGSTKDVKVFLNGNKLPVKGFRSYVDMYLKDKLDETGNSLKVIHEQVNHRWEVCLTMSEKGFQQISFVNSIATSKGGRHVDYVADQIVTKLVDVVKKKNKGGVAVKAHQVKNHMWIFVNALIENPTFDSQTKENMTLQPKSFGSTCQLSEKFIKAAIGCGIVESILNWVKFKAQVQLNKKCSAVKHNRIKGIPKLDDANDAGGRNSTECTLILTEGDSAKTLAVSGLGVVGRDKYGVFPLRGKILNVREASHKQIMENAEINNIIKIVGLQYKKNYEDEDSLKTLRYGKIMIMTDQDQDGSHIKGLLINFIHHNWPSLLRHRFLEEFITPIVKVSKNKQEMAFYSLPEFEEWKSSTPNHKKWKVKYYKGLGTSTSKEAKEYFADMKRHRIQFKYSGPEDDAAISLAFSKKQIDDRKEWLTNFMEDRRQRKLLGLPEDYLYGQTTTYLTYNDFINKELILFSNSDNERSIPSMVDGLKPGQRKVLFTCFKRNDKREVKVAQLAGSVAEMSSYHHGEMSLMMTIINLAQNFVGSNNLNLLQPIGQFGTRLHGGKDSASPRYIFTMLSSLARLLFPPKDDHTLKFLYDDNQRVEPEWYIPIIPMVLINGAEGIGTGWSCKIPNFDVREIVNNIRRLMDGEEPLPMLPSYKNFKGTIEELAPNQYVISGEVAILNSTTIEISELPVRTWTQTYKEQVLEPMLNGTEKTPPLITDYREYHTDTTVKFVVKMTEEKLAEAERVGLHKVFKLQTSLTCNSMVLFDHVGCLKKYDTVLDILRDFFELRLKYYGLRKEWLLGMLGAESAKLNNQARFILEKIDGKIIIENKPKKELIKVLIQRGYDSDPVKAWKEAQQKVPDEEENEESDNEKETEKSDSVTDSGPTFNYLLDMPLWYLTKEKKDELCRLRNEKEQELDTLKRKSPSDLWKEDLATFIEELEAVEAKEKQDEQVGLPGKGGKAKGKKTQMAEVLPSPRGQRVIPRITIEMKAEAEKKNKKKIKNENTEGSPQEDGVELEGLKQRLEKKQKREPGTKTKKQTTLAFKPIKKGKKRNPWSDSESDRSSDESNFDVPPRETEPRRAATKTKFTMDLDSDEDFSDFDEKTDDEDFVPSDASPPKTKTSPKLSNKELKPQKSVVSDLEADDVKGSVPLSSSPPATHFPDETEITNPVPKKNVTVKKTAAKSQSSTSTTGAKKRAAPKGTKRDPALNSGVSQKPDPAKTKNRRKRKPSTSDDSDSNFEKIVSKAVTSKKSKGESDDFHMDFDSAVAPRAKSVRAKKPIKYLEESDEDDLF

`CN(C)CCN1C(=O)c2cccc3cc(-c4cccc([N+](=O)[O-])c4)cc(c23)C1=O`: the “growth inhibition (GI)” value with Saccharomyces cerevisiae [1] is “Active”. Moreover, the result with Saccharomyces cerevisiae [2] and with Saccharomyces cerevisiae [4] was Active. Further, the IC50 in the experiment with SK-BR-3 stood at 1.2 µM; in the experiment on HEL, 0.6 µM. Further, the inhibition result in experiment [3] and in experiment [5] was “Active” in each case.
As for `CN(C)CCN1C(=O)c2cccc3cc(-c4cccc(N)c4)cc(c23)C1=O`, the inhibition entry in experiment [6] was “inactive”. Moreover, the “growth inhibition (GI)” value with Saccharomyces cerevisiae [7] was “Active”. Moreover, the 50% inhibitory concentration (IC50) in the experiment with SK-BR-3 worked out at 14.2 µM; with HEL it was 13.5 µM. In experiment [3], the inhibition entry is “Active”.
For `COc1ccc(-c2ccc3cccc4c3c2C(=O)N(CCN(C)C)C4=O)cc1`, the inhibition result in [6] and in experiment [8] was “inactive” in each case. Besides, the “growth inhibition (GI)” value in the experiment with Saccharomyces cerevisiae [7] was “inactive”. Besides, the IC50 in the experiment with SK-BR-3 and in the experiment on MCF7 was above 30 µM each time.
Regarding `COc1ccc(-c2cc3c4c(cccc4c2)C(=O)N(CCN(C)C)C3=O)cc1`, the inhibition entry in experiment [6] is “Active”. Further, the inhibition result in experiment [8] was “inactive”. Further, the “growth inhibition (GI)” value in the experiment on Saccharomyces cerevisiae [7] was “Active”. Further, the IC50 with SK-BR-3 came to 1.5 µM; with MCF7, 7.6 µM.
On to `CN(C)CCN1C(=O)c2cccc3cc(N)cc(c23)C1=O` [AMONAFIDE], for which, in the experiment with Saccharomyces cerevisiae [1], the “growth inhibition (GI)” value is “inactive”. Besides, in the experiment with Saccharomyces cerevisiae [7], the “growth inhibition (GI)” value is “Active”. Besides, the IC50 worked out at 7.4 µM with SK-BR-3 and 3.4 µM in the experiment on HEL. Moreover, the inhibition result in [3] and in experiment [9] was “Active” in each case.
For `COc1cccc(-c2ccc3cccc4c3c2C(=O)N(CCN(C)C)C4=O)c1`, the half-maximal inhibitory concentration (IC50) with SK-BR-3 and with MCF7 was above 30 µM in each case.
Take `COc1cccc(-c2cc3c4c(cccc4c2)C(=O)N(CCN(C)C)C3=O)c1`: the inhibition result in experiment [10], in experiment [11], in [3] and in [9] was “Active” in each case. Moreover, the “growth inhibition (GI)” value in the experiment on Saccharomyces cerevisiae [1] was “Active”. Moreover, the inhibition entry in experiment [8] was “inactive”. Besides, the outcome in the experiment with Saccharomyces cerevisiae [2] and with Saccharomyces cerevisiae [4] was Active. Further, the values for the IC50 in the experiment on SK-BR-3, in the experiment on HEL and in the experiment on MCF7 were 0.3 µM, 2.7 µM and 0.5 µM, respectively.
As for `COc1ccccc1-c1ccc2c3c(cccc13)C(=O)N(CCN(C)C)C2=O`, the inhibition result in experiment [6] and in experiment [8] was “inactive” throughout. Besides, in the experiment with Saccharomyces cerevisiae [7], the “growth inhibition (GI)” value was “inactive”. The 50% inhibitory concentration (IC50) in the experiment with SK-BR-3 and in the experiment with MCF7 was above 30 µM in each case.
In the case of `COc1ccccc1-c1ccc2cccc3c2c1C(=O)N(CCN(C)C)C3=O`, the inhibition result in experiment [6] and in experiment [8] was “inactive” each time. In addition, the IC50 in the experiment on SK-BR-3 and with MCF7 was 24 µM in each case.
As for `CN(C)CCN1C(=O)c2cccc3cc(-c4ccccc4)cc(c23)C1=O`, in the experiment on Saccharomyces cerevisiae [1], the “growth inhibition (GI)” value was “Active”. Also, the outcome with Saccharomyces cerevisiae [2] and in the experiment on Saccharomyces cerevisiae [4] was Active. Moreover, the figures for the half-inhibitory concentration (IC50) in the experiment with SK-BR-3 and in the experiment with HEL were 0.8 µM and 6 µM, respectively. Besides, the inhibition result in experiment [3] and in experiment [5] was “Active” each time.
Take `COc1cccc(-c2ccc3c4c(cccc24)C(=O)N(CCN(C)C)C3=O)c1`: the inhibition result in experiment [6] and in experiment [11] was “Active” throughout. Further, the inhibition entry in experiment [8] was “inactive”. Also, the IC50 with SK-BR-3 and in the experiment with MCF7 was above 30 µM each time.
`CN(C)CCN1C(=O)c2cccc3cc(-c4cccc(C(F)(F)F)c4)cc(c23)C1=O`: the “growth inhibition (GI)” value with Saccharomyces cerevisiae [1] is “Active”. For the same compound, the outcome with Saccharomyces cerevisiae [2] and with Saccharomyces cerevisiae [4] was Active. Besides, the IC50 in the experiment on SK-BR-3 worked out at 1.2 µM; in the experiment with HEL, 1.6 µM. For the same compound, the inhibition result in [3] and in [9] was “Active” each time.
`COc1ccccc1-c1cc2c3c(cccc3c1)C(=O)N(CCN(C)C)C2=O`: the inhibition result in [6] is “Active”. Moreover, in experiment [8], the inhibition entry was “inactive”. Also, the concentration for half-maximal inhibition (IC50) stood at 11.9 µM in the experiment on SK-BR-3 and 25.7 µM in the experiment on MCF7.
With `CN(C)CCN1C(=O)c2cccc3cc(-c4cccc(O)c4)cc(c23)C1=O`, the inhibition entry in experiment [6] and in experiment [3] was “Active” in each case. For the same compound, the “growth inhibition (GI)” value in the experiment on Saccharomyces cerevisiae [7] is “Active”. Further, the half-maximal inhibitory concentration (IC50) is 4.4 µM with SK-BR-3 and 7 µM in the experiment with HEL.
On to `COc1ccc(-c2ccc3c4c(cccc24)C(=O)N(CCN(C)C)C3=O)cc1`, for which, in experiment [8], the inhibition entry is “inactive”. Also, the 50% inhibitory concentration (IC50) in the experiment on SK-BR-3 was 27.6 µM; with MCF7 it was above 30 µM. In addition, the inhibition result in [11] and in experiment [9] was “Active” throughout.

The values above are taken from ChEMBL document CHEMBL2439982, “Synthesis and study of antiproliferative, antitopoisomerase II, DNA-intercalating and DNA-damaging activities of arylnaphthalimides” (Bioorg Med Chem, 2013).
